Results on 6 compounds are retold here after ChEMBL document CHEMBL1138390, “Synthesis and biological evaluation of novel T-type calcium channel blockers” (Bioorg Med Chem Lett, 2007).

For orientation: inhibition means how much of the control response was suppressed. Usually IC50 stands for the concentration that inhibits the measured activity by half.

Test [1] concerns the target T1, Voltage-dependent T-type calcium channel subunit alpha-1G (Homo sapiens, UniProt O43497). As to the kind of experiment: Inhibition of T-type calcium channel Cav3.1 expressed in HEK293 cells co-expressing alpha1G subunit at 10 uM by whole-cell patch clamp method. In kind it is cell-based. The method in brief: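 α1G T-type channel expressed in HEK293 cells, whole-cell patch clamp. Percent inhibition of α1G currents at a single test concentration, given as mean ± SE from n ≥ 4 repeats. IC50 is the molar concentration giving 50% current inhibition, obtained by fitting raw data to dose–response curves.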

The target in test [2] is T1, Voltage-dependent T-type calcium channel subunit alpha-1G. As to the kind of experiment: Inhibition of T-type calcium channel Cav3.1 expressed in HEK293 cells co-expressing alpha1G subunit by whole-cell patch clamp method. It is filed as cell-based. A general note: In patch-clamp work, channel activity is measured electrically.
Test [3] addresses Voltage-dependent N-type calcium channel subunit alpha-1B (Homo sapiens) (UniProt Q00975). In words: Inhibition of N-type calcium channel expressed in HEK293 cells co-expressing Alpha-1B subunit at 10 uM. It is filed as cell-based. The method in brief: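 N-type α1B channel expressed in HEK293 cells. Percent current inhibition at a single test concentration, reported as mean ± SE from n ≥ 4 repeated measurements. Inhibition below 1% was recorded as no blocking.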

The species entered for test [4] is Homo sapiens. As to the kind of experiment: Selectivity index, ratio of T-type calcium channel Cav3.1 to N-type calcium channel at 10 uM.
For test [5], the target named is Voltage-dependent T-type calcium channel subunit alpha-1H (Homo sapiens) (UniProt O95180). As to the kind of experiment: Inhibition of T-type calcium channel Cav3.2 expressed in Xenopus oocytes coexpressing alpha-1H subunit at 100 uM by two-electrode voltage clamp method. (In general: Two-electrode voltage clamp is typically applied to oocytes expressing channels or transporters.)

Chain of Voltage-dependent N-type calcium channel subunit alpha-1B (Homo sapiens) (Q00975 whole entry, looked up): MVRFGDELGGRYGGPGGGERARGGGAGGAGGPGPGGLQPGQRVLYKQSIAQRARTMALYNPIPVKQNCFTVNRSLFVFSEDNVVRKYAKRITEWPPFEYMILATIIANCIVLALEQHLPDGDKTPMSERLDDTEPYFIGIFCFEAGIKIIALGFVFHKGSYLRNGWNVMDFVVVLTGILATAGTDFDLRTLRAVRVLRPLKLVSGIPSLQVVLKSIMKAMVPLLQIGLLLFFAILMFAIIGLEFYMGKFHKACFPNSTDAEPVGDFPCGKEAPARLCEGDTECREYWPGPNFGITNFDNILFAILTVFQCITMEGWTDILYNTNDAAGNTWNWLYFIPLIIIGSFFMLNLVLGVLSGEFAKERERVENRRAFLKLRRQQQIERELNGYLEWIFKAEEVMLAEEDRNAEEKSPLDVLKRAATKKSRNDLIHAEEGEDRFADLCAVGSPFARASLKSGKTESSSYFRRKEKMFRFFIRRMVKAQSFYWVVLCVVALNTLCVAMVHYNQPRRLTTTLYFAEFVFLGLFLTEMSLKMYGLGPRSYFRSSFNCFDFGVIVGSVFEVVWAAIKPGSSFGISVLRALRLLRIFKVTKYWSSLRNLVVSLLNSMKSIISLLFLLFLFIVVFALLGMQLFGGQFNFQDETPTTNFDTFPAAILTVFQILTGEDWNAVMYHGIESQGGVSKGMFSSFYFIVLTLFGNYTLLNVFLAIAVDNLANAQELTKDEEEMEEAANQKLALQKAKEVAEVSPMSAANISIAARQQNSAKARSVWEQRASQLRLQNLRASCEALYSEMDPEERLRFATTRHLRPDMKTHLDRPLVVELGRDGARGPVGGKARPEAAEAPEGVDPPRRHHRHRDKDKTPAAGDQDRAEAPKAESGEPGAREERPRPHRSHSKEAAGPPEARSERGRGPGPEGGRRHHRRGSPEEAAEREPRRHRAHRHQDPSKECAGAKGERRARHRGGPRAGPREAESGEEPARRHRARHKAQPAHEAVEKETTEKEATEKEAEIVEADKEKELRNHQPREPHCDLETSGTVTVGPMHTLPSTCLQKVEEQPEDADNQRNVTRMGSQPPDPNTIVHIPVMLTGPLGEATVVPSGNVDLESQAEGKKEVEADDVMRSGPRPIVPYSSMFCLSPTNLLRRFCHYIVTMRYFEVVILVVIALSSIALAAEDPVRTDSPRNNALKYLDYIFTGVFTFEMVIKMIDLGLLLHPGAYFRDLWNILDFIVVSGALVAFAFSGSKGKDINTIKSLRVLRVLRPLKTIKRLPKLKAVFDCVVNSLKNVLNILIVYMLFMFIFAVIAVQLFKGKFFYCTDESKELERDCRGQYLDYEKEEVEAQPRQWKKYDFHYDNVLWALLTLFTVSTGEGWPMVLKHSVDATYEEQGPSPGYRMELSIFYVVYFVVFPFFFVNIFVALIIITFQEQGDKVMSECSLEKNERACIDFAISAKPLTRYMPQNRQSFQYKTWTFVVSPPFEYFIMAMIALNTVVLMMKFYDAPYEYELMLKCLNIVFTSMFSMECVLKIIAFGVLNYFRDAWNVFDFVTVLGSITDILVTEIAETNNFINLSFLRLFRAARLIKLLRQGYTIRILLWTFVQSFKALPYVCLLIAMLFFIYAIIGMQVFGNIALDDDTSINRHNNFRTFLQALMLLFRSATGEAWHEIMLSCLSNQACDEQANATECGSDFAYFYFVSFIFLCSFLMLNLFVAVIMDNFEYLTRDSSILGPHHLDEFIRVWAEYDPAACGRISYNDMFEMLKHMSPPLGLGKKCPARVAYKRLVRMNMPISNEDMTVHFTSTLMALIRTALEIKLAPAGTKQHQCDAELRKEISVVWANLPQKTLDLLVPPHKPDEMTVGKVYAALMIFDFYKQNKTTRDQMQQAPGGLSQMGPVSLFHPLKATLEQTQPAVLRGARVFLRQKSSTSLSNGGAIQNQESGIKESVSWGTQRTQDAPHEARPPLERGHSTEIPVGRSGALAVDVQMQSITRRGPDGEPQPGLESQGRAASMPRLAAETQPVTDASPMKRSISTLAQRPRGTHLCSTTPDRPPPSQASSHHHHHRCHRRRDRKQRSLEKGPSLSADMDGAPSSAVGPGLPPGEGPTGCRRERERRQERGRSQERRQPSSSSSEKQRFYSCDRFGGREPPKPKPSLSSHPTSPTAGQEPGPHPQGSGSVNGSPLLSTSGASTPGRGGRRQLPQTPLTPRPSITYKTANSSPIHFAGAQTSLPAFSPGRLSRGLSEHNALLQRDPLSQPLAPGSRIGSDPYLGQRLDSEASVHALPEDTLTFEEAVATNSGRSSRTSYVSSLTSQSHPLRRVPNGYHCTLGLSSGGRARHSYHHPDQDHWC
T1 sequence (O43497 whole entry): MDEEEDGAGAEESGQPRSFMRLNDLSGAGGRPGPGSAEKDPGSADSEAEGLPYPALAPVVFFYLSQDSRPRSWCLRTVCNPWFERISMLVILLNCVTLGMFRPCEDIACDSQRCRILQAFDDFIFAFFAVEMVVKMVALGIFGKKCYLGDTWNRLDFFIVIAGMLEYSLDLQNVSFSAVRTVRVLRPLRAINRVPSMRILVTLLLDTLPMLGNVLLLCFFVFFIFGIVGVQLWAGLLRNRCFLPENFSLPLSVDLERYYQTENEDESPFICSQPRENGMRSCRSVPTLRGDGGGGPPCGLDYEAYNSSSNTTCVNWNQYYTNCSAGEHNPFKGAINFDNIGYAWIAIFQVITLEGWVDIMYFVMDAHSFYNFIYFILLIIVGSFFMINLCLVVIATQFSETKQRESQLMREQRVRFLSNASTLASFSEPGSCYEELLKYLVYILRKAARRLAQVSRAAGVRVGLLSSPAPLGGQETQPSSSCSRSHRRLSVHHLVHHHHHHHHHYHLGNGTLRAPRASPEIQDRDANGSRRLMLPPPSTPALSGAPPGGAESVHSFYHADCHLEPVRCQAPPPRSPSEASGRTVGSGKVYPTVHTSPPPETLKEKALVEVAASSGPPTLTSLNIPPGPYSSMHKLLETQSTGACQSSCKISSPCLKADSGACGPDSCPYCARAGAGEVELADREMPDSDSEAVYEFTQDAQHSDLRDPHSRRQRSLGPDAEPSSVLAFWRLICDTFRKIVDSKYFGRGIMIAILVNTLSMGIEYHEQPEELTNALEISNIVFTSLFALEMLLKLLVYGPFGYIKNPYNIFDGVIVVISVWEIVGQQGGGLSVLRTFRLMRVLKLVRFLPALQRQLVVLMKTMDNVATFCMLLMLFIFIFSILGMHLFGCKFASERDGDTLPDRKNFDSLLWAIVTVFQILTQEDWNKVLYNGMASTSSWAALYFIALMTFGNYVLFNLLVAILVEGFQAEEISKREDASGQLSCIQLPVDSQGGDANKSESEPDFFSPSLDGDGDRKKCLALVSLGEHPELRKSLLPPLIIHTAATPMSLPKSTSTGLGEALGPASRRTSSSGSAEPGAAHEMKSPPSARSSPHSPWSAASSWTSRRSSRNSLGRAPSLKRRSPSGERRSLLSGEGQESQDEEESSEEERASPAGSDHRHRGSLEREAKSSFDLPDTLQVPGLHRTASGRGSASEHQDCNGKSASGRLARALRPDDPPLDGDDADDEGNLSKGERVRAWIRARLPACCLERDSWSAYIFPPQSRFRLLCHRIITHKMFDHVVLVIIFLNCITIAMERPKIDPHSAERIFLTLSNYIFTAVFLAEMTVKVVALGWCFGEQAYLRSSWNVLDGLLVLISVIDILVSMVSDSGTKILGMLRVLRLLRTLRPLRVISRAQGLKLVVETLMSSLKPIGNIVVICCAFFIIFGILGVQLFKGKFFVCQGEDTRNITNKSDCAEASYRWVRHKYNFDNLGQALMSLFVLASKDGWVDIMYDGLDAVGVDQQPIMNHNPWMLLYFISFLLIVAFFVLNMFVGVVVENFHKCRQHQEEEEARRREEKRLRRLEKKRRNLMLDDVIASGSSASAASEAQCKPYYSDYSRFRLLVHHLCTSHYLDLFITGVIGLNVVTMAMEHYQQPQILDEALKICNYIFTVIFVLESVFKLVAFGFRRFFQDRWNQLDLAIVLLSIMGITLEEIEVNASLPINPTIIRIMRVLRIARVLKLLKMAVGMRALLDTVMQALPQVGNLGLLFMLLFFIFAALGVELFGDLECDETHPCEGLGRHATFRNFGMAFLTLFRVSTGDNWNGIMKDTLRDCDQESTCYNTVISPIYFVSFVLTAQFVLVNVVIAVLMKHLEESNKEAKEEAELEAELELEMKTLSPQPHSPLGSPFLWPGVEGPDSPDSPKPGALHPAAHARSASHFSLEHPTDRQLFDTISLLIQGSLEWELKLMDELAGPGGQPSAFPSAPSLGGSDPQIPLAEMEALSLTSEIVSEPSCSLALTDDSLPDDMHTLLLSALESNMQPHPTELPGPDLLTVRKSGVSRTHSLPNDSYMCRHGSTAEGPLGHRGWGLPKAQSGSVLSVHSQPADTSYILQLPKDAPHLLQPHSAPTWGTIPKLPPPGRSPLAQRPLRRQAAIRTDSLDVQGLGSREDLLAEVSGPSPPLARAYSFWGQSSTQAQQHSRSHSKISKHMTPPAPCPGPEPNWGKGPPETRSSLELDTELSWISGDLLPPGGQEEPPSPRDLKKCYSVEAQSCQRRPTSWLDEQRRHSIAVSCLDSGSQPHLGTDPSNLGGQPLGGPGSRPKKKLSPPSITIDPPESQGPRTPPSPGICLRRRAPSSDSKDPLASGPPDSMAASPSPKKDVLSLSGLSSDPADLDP

In the case of `COC(=O)CC1c2ccccc2N=C(N(C)CCCCCN2CCCC2)N1c1ccc(-c2ccccc2)cc1` (stereo unspecified), the inhibition in test [1] was 94.9%; in test [3] it was 36.5%; in test [5], 88%. Further, the 50% inhibitory concentration (IC50) in test [2] was 0.34 µM. In addition, the Ratio in test [4] was determined as 2.6.

Regarding `COC(=O)CC1c2ccccc2N=C(N(C)CCCCCN2CCCC2)N1c1ccccc1` (stereo unspecified), the results for the inhibition in test [1], in test [3] and in test [5] were 59.5%, 10.7% and 47.7%, respectively. For the same compound, the IC50 in test [2] is 5.84 µM. Besides, the Ratio in test [4] turned out to be 5.6.

Take `NCCCCCNC1=Nc2ccccc2C(CC(=O)NCc2ccccc2)N1c1ccc(-c2ccccc2)cc1` (stereo unspecified): the Ratio in test [4] was found to be 10.1.

In the case of `CN(CCCCCN1CCCC1)C1=Nc2ccccc2C(CC(=O)NCc2ccccc2)N1c1ccccc1` (stereo unspecified), the values for the inhibition in test [1], in test [3] and in test [5] were 68.1%, 46.3% and 82.7%, respectively. For the same compound, the half-maximal inhibitory concentration (IC50) in test [2] was 4.2 µM. Further, in test [4], the Ratio is 1.5.

Consider `COC(=O)CC1c2ccccc2N=C(NCCCCCN)N1c1ccc(-c2ccccc2)cc1` (stereo unspecified), for which the Ratio in test [4] was above 100.

As to `CN(CCCCCN1CCCC1)C1=Nc2ccccc2C(CC(=O)NCc2ccccc2)N1c1ccc(-c2ccccc2)cc1` (stereo unspecified), the inhibition was 88.1% in test [1], 11.7% in test [3] and 95.5% in test [5]. Besides, the Ratio in test [4] turned out to be 7.5.
